Data from ChEMBL document CHEMBL4665889, “Design, Synthesis, and Pharmacological Characterization of a Neutral, Non-Prodrug Thrombin Inhibitor with Good Oral Pharmacokinetics” (J Med Chem, 2020).

Columns and labels:
[1] = Permeability from apical to basolateral side in human Caco2 cells incubated for 2 hrs by LC-MS/MS analysis; type: ADME, cell-based; conditions: Caco-2
Outline: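 Caco-2 cells grown 15 d on 0.4 μm inserts, TEER ≥600 Ω. Compound (DMSO stock diluted 100-fold) in HBSS pH 7.4 with 10 mM HEPES and 20 mM glucose, added apically or basolaterally. Incubated 2 h at 37 °C and analysed by LC-MS/MS. Papp = (Vr/P0)·(1/S)·(P2/t); mean and SD.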

[2] = Clearance in Wistar rat hepatocytes at 1 uM incubated up to 90 mins by LC-MS/MS analysis; type: ADME, cell-based, Hepatocyte; conditions: for CLhep predicted at 1 µM: Wistar
Outline: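 Fresh male Wistar rat hepatocytes, 1 × 10⁶ viable cells/mL, in Williams' medium E at 37 °C, pH 7.4, with 1 μM substrate and <1% acetonitrile. Samples at 2–90 min quenched in acetonitrile and analysed by LC-MS/MS.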

[3] = molecular target: T1, Nuclear receptor subfamily 1 group I member 2 (Homo sapiens, UniProt O75469); test: Activation of human PXR expressed in human HepG2 cells; type: ADME, cell-based
T1 sequence (O75469 whole entry): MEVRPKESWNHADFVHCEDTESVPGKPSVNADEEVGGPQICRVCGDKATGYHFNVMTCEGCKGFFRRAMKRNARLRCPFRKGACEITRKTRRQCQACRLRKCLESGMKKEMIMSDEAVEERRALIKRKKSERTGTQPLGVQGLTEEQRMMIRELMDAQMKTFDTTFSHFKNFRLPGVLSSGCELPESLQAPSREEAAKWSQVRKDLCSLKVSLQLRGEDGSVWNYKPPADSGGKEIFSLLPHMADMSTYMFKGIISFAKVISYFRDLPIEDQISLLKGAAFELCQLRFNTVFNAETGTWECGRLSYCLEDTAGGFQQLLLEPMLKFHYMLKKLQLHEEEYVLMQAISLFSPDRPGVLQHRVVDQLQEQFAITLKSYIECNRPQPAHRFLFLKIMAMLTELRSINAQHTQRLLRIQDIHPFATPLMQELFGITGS
Outline: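 HepG2 cells transiently co-transfected with human PXR and a luciferase reporter under the human CYP3A4 promoter, 48 h before readout. 24 h after seeding, 1:3 serial dilutions (2 nM to 50 μM, 0.5% DMSO) added. Luminescence normalized to rifampicin (100%) and DMSO (0%). MEC is the lowest concentration raising signal above 4-fold SD of DMSO background.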

[4] = Blood clearance in Wistar Hannover rat at 0.3 to 0.5 mg/kg, iv by LC-MS/MS analysis; type: ADME, organism-based; conditions: whole blood, dose 0.3-0.5 mg/kg, time <=24 hrs
Outline: (§1)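 Male Wistar Hannover rats, catheterized under isoflurane; one day later iv injection into lateral tail vein at 0.3 to 0.5 mg/kg in plasma containing 2% DMSO. Blood sampled via catheter from 0.033 to 24 h. Plasma precipitated with acetonitrile, analysed by LC-MS/MS (10 mM ammonium acetate pH 3.0/acetonitrile gradient). PK parameters calculated from plasma concentrations.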

[5] = MRT in Wistar Hannover rat at 0.3 to 0.5 mg/kg, iv by LC-MS/MS analysis; type: ADME, organism-based; conditions: in vivo, dose 0.3-0.5 mg/kg, time <=24 hrs; outline: as §1
[6] = AUC/dose in Wistar Hannover rat at 0.3 to 0.5 mg/kg, iv by LC-MS/MS analysis; type: ADME, organism-based; conditions: in vivo, dose 0.3-0.5 mg/kg, time <=24 hrs; outline: as §1
[7] = Ratio of drug level in blood to plasma in Wistar Hannover rat at 0.3 to 0.5 mg/kg, iv by LC-MS/MS analysis; type: ADME, organism-based; conditions: blood and plasma, dose 0.3-0.5 mg/kg, time <=24 hrs
[8] = Volume of distribution at steady state in Wistar Hannover rat at 0.3 to 0.5 mg/kg, iv by LC-MS/MS analysis; type: ADME, organism-based; conditions: in vivo, dose 0.3-0.5 mg/kg, time <=24 hrs, read-out: Vdss; outline: as §1
[9] = Half life in Wistar Hannover rat at 0.3 to 0.5 mg/kg, iv by LC-MS/MS analysis; type: ADME, organism-based; conditions: in vivo, dose 0.3-0.5 mg/kg, time <=24 hrs; outline: as §1
[10] = molecular target: T1, Nuclear receptor subfamily 1 group I member 2; test: Activation of human PXR human hepatocytes assessed as induction of CYP3A4 mRNA expression incubated for 48 hrs by qPCR analysis; type: ADME, tissue-based, Hepatocyte
Outline: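 Human hepatocytes in collagen sandwich, cultured 1 d, then treated with eight 1:3 serial concentrations for 2 consecutive days with daily media change. mRNA isolated on magnetic beads, reverse transcribed, and quantified by TaqMan qRT-PCR against actin/tubulin. Fold induction over vehicle by ΔΔCt; NOEL reported.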

Compound	Papp A→B at 2 h [1]	CLhep predicted at 1 µM [2]	MEC [3]	further results
COc1cc(C(=O)N2C[C@H](C)OC[C@@H]2CCO)cc2nc(N[C@H](C)c3cccc(Cl)c3)oc12	10.1 ×10⁻⁶ cm/s	45 mL/min/kg	2.8 µM	
COc1cc(C(=O)N2CCC(O)C(C)C2)cc2nc(NCc3cc(Cl)ccn3)oc12 (racemic)	4.1 ×10⁻⁶ cm/s	14.3 mL/min/kg	3.6 µM	
O=C(NCc1cccc(Cl)c1)c1ccc2cn(CCN3CCOC3=O)nc2c1	6.2 ×10⁻⁶ cm/s			clearance [4]: 23.3 mL/min/kg
COc1cc(C(=O)N2CC(C)C(O)CC2CCO)cc2nc(NCc3cccc(Cl)c3)oc12 (racemic)	0.94 ×10⁻⁶ cm/s	4.5 mL/min/kg	0.81 µM	
CCCN(CC1CCOC1)C(=O)c1cc(OC)c2oc(NCc3cccc(Cl)c3)nc2c1 (racemic)	24.6 ×10⁻⁶ cm/s	65 mL/min/kg		
COc1cc(C(=O)N2CC(C)CCC2CCO)cc2nc(NCc3cccc(Cl)c3)oc12 (stereo in doubt; 37b)			0.03 µM	CLH ([2]; 1.5 h, 1 µM): 56.7 mL/min/kg
COc1cc(C(=O)N2CCOCC2(C)C)cc2nc(NCc3cccc(Cl)c3)oc12			1.3 µM	
COc1cc(C(=O)N2CCC(O)C(C)C2)cc2nc(NCc3cccc(Cl)c3)oc12 (racemic)	8.4 ×10⁻⁶ cm/s	45 mL/min/kg	1.4 µM	
COc1cc(C(=O)N2CC(C)OCC2CCO)cn2nc(NCc3cccc(Cl)c3)nc12 (stereo not drawn)		31.7 mL/min/kg	11 µM	
COc1cc(C(=O)N2CC(C)OCC2CCO)cc2nc(NCc3cc(Cl)ccn3)oc12 (stereo not drawn)	11.1 ×10⁻⁶ cm/s	20 mL/min/kg	17 µM	MRT [5]: 0.51 h; AUC/dose [6]: 0.39 kg·h/L; clearance [4]: 40 mL/min/kg; blood plasma ratio [7]: 1.08; Vd [8]: 1.3 L/kg; half-life [9]: 0.5 h; NOAEL [10]: > 10000 ng/mL
COc1cc(C(=O)N2CCC(O)C(C)C2)cc2nc(NCc3cc(Cl)ccc3O)oc12 (racemic)			8.3 µM	
COc1cc(C(=O)N2CC[C@H](O)[C@@H](C)C2)cc2nc(NCc3cccc(Cl)c3)oc12		36.7 mL/min/kg		
CC[C@@H]1CO[C@@](C)(CCO)CN1C(=O)c1cc(OC)c2oc(N[C@H](C)c3cccc(Cl)c3)nc2c1	6.8 ×10⁻⁶ cm/s	65 mL/min/kg	0.26 µM	MRT [5]: 1.2 h; AUC/dose [6]: 0.32 kg·h/L; clearance [4]: 65 mL/min/kg; blood plasma ratio [7]: 1.07; Vd [8]: 3.7 L/kg; half-life [9]: 1 h; NOAEL [10]: 1111 ng/mL
COc1cc(C(=O)N2CC(C)OCC2C2CC(O)C2)cc2nc(N[C@H](CF)c3cccc(Cl)c3)oc12 (stereo partly drawn)		56.7 mL/min/kg	3 µM	
COc1cc(C(=O)N2CC(C)OCC2C2CC(O)C2)cn2nc(NCc3cccc(Cl)c3)nc12 (stereo not drawn)	7.2 ×10⁻⁶ cm/s	50 mL/min/kg	13 µM	
CCC1CC(O)C(C)CN1C(=O)c1cc(OC)c2oc(NCc3cccc(Cl)c3)nc2c1 (racemic)		61.7 mL/min/kg		

Compound	Papp A→B at 2 h [1]	CLhep predicted at 1 µM [2]	MEC [3]	further results
COc1cc(C(=O)N2CC(C)OCC2C2CC(O)C2)cc2nc(NCc3cc(Cl)ccn3)oc12 (stereo not drawn)		45 mL/min/kg	8.2 µM	
COc1cc(C(=O)N2C[C@@H](C)OC[C@H]2CCO)cc2nc(N[C@H](C)c3cccc(Cl)c3)oc12		38.3 mL/min/kg	1.4 µM	
COc1cc(C(=O)N2CCC(O)CC2)cc2nc(NCc3cccc(Cl)c3)oc12	7.1 ×10⁻⁶ cm/s	21.7 mL/min/kg	3.1 µM	
COc1cc(C(=O)N2CCC(O)C(C)C2)cc2nc(NCc3cncc(Cl)c3)oc12 (racemic)	0.93 ×10⁻⁶ cm/s	40 mL/min/kg		
COc1cc(C(=O)N2CC(C)(CCO)OC[C@H]2C)cc2nc(N[C@H](CF)c3cccc(Cl)c3)oc12 (stereo partly drawn)		56.7 mL/min/kg	0.39 µM	MRT [5]: 1.1 h; AUC/dose [6]: 0.33 kg·h/L; clearance [4]: 53.3 mL/min/kg; blood plasma ratio [7]: 0.94; Vd [8]: 3.3 L/kg; half-life [9]: 1.1 h
COc1cc(C(=O)N2CC[C@@H](O)C(C)(C)C2)cc2nc(NCc3cccc(Cl)c3)oc12 (racemic)		51.7 mL/min/kg	6.3 µM	
COc1cc(C(=O)N2CC(C)C(O)CC2C)cc2nc(NCc3cccc(Cl)c3)oc12 (stereo not drawn)	12.7 ×10⁻⁶ cm/s	56.7 mL/min/kg	2.6 µM	
COc1cc(C(=O)N2CC(C)(CCO)OC[C@H]2C)cc2nc(NCc3cc(Cl)ccn3)oc12 (stereo partly drawn)		41.7 mL/min/kg	8 µM	MRT [5]: 0.46 h; AUC/dose [6]: 0.23 kg·h/L; clearance [4]: 66.7 mL/min/kg; blood plasma ratio [7]: 1.08; Vd [8]: 2 L/kg; half-life [9]: 0.44 h; NOAEL [10]: > 10000 ng/mL
COc1cc(C(=O)N2CC(C)(CCO)OC[C@H]2C)cc2nc(N[C@H](C)c3cccc(Cl)c3)oc12 (stereo partly drawn)		58.3 mL/min/kg	0.29 µM	
COc1cc(C(=O)N2CC(C)OCC2CO)cc2nc(N[C@H](C)c3cccc(Cl)c3)oc12 (stereo partly drawn)		15.5 mL/min/kg	0.29 µM	MRT [5]: 1.3 h; AUC/dose [6]: 0.47 kg·h/L; clearance [4]: 40 mL/min/kg; blood plasma ratio [7]: 0.88; Vd [8]: 2.7 L/kg; half-life [9]: 1.1 h
COc1cc(C(=O)N2CC(C)OCC2C2CC(O)C2)cc2nc(N[C@H](C)c3cccc(Cl)c3)oc12 (stereo partly drawn)		56.7 mL/min/kg	3.4 µM	
COc1cc(C(=O)N2CC(C)CCC2CCO)cc2nc(NCc3cccc(Cl)c3)oc12 (racemic)	19.1 ×10⁻⁶ cm/s	63.3 mL/min/kg	0.32 µM	
COc1cc(C(=O)N2CCCC2(C)C)cc2nc(NCc3cccc(Cl)c3)oc12		58.3 mL/min/kg		
COc1cc(C(=O)N2CCC(O)C(C)C2)cn2nc(NCc3cccc(Cl)c3)nc12 (racemic)	7.1 ×10⁻⁶ cm/s	35 mL/min/kg	20 µM	
COc1cc(C(=O)N2CCC(O)C(C)C2)cc2nc(NC3(c4cccc(Cl)c4)CC3)oc12 (racemic)		46.7 mL/min/kg		
COc1cc(C(=O)N2CC(C)C(O)CC2C2CC2)cc2nc(NCc3cccc(Cl)c3)oc12 (racemic)	13.8 ×10⁻⁶ cm/s	63.3 mL/min/kg	0.26 µM	
